# Data published in ChEMBL document CHEMBL3871271, “Novel bis-arylalkylamines as myeloperoxidase inhibitors: Design, synthesis, and structure-activity relationship study” (Eur J Med Chem, 2016).
# Tests used:
# [1] = Redox potential of compound in Ag/AgCl-NaCl containing phosphate buffer assessed as one electron redox potential at 1 10^-4M by cyclic voltammetric analysis
# How it was run: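 Cyclic voltammetry at 25 ± 2 °C in a three-electrode cell: glassy carbon working, platinum wire auxiliary, Ag/AgCl (3 M NaCl) reference. Inhibitor 1×10^-4 M in 0.1 M phosphate buffer pH 7.4. Single cycle at 100 mV s⁻¹. E°′ converted to NHE by adding +198 mV.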
# [2] = biological target: T1, Myeloperoxidase (Homo sapiens, UniProt P05164); test: Inhibition of MPO chlorination activity (unknown origin) assessed as taurine chloramine formation after 5 mins in presence of H2O2/Cl- by HTS method
# T1 sequence (P05164 whole entry): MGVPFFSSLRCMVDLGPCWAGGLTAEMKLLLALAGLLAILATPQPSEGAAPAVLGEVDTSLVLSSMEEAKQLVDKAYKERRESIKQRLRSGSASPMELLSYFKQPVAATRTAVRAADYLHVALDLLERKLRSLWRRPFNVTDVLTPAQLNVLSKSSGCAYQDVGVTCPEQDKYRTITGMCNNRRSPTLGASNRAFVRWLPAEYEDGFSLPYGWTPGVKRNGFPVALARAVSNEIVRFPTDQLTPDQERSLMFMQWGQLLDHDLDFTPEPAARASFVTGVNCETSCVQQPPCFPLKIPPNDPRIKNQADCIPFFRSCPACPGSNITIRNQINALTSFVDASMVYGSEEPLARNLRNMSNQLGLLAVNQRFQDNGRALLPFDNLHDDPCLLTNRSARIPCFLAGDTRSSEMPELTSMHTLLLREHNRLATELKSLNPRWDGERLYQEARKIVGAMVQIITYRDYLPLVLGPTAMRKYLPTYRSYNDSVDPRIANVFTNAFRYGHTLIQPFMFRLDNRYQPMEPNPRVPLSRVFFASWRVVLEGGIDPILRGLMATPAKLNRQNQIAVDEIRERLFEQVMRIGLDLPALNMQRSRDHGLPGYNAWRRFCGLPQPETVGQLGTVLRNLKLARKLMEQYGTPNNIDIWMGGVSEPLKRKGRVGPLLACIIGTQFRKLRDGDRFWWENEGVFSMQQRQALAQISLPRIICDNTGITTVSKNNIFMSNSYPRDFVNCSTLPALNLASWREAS
# How it was run: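 Recombinant MPO (40 nM) in 10 mM phosphate buffer pH 7.4 with 300 mM NaCl and 15 mM taurine, inhibitor up to 20 μM, 37 °C. Started with H2O2 (100 μM), stopped after 5 min with catalase. Taurine chloramine read with thionitrobenzoic acid at 412 nm. IC50 taken from the concentration curve, no H2O2 = 100% inhibition, no inhibitor = 0%.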
# [3] = biological target: T2, Myeloperoxidase (Homo sapiens) (UniProt P05164); test: Inhibition of human polymorphonuclear leukocyte MPO assessed as apparent bi-molecular rate constant for PorFe(4)=O radical reduction for 0.001 to 2.681 secs by stopped-flow spectroscopic analysis
# T2 sequence (whole entry): T1 sequence (P05164 whole entry)
# How it was run: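 Purified MPO (purity index A430/A280 ≥0.86) at 8 µM was premixed with 80 µM H2O2. Reaction in 200 mM phosphate, pH 7.4, 25 °C, 2% DMSO final. kobs taken as the mean of ≥3 runs. Second-order constant derived from the slope of kobs versus concentration.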
# [4] = biological target: T2, Myeloperoxidase (Homo sapiens); test: Inhibition of human polymorphonuclear leukocyte MPO assessed as apparent bimolecular rate constant for PorFe(4)-OH reduction for 4.01 to 31.32 secs by stopped-flow spectroscopic analysis
# How it was run: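 Single-exponential fits gave kobs, as the mean of ≥3 runs, with substrate at least 5-fold over enzyme. Conditions were 200 mM phosphate, pH 7.4, 25 °C, 2% DMSO final. Apparent second-order constant taken from the slope of kobs versus concentration.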
# [5] = biological target: Sodium-dependent serotonin transporter (Homo sapiens, UniProt P31645); test: Inhibition of human SERT expressed in HEK293 cells assessed as reduction in [3]5-HT uptake; format: cell-based
# How it was run: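 hSERT cDNA in pcDNA3.1, transfected into HEK-293 MSR cells (DMEM, 10% FCS, penicillin/streptomycin, 6 µg/mL Geneticin, 37 °C, 5% CO2). Cells detached with Versene and trypsin/EDTA and seeded into plates. [3H]5-HT uptake measured per an earlier described method, with HEK-293 MSR cells used in place of COS-1. Ki reported.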
# [6] = biological target: T2, Myeloperoxidase (Homo sapiens); test: Inhibition of human polymorphonuclear leukocyte MPO assessed as ratio of apparent bi-molecular rate constant for PorFe(4)=O radical reduction to PorFe(4)-OH reduction by stopped-flow spectroscopic analysis
# [7] = test system: HEK293; test: Ratio of Ki for human SERT expressed in HEK293 cells to IC50 for MPO chlorination activity (unknown origin); format: cell-based
# Sequence of Sodium-dependent serotonin transporter (P31645 whole entry): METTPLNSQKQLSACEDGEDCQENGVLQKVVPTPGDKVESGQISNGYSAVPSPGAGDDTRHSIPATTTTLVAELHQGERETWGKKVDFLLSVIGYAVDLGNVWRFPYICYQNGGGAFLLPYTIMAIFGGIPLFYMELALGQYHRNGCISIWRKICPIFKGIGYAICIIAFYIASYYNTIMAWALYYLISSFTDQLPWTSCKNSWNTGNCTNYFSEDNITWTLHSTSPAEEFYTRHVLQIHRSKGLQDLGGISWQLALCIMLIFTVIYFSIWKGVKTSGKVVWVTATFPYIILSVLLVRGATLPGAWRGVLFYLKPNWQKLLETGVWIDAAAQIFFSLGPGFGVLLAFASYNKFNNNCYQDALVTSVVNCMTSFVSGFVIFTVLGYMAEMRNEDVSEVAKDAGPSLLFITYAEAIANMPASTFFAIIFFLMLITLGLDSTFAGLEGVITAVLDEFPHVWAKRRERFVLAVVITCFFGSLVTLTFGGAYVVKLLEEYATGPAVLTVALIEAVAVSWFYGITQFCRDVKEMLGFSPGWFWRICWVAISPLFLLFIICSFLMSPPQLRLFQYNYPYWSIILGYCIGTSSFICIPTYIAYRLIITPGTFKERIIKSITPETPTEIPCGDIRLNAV
SMILES,Activity [1],IC50 [2] [nM],further results
COc1ccccc1CCCNCc1ccccc1,> 1.2 V,–,–
Fc1ccc(CN2CCN(Cc3ccc(F)cc3)CC2)cc1,1020 mV,> 10000,–
Oc1ccccc1CCCNCc1ccccc1,825 mV,360,–
Fc1ccccc1CN1CCN(Cc2ccccc2F)CC1,1100 mV,> 10000,–
c1ccc(CN2CCCN(Cc3ccccc3)C2)cc1,> 1.2 V,–,–
c1ccc(CCNCc2ccccc2)cc1,> 1.2 V,–,–
Oc1ccccc1CCCNCc1ccccc1O,844 mV,350,Kapp [3]: 1.5 ×10⁶ /M/s; Kapp [4]: 4.8 ×10³ /M/s; Ki [5]: 11000 nM; Ratio [6]: 313; Ratio [7]: 31.4
c1ccc(CCCNCc2ccccc2)cc1,> 1.2 V,–,–
Oc1ccccc1CNCCCc1c[nH]c2ccc(F)cc12,872 mV,54,Kapp [3]: 1.4 ×10⁷ /M/s; Kapp [4]: 3.5 ×10³ /M/s; Ki [5]: 800 nM; Ratio [6]: 4000; Ratio [7]: 14.8
COc1ccccc1CCCNCc1ccc(F)cc1,> 1.2 V,–,–
COc1ccccc1CCCNCc1ccccc1F,> 1.2 V,–,–
Oc1ccccc1CNCCCc1ccccc1,928 mV,1200,–
Oc1ccccc1CCCNCc1cccc(F)c1,820 mV,370,–
c1ccc(CN2CCN(Cc3ccccc3)CC2)cc1,996 mV,> 10000,–
COc1ccccc1CCNCc1ccc(F)cc1,> 1.2 V,–,–
Oc1ccccc1CCNCc1cccc(F)c1,807 mV,660,–
Oc1ccccc1CCNCc1ccc(F)cc1,865 mV,1160,–
Fc1cccc(CN2CCN(Cc3cccc(F)c3)CC2)c1,1060 mV,> 10000,–
Oc1ccccc1CN1CCN(Cc2ccccc2O)CC1,1070 mV,1400,–

SMILES,Activity [1],IC50 [2] [nM],further results
COc1ccccc1CCNCc1cccc(F)c1,> 1.2 V,–,–
Oc1ccccc1CNCCc1ccccc1F,948 mV,670,–
COc1ccccc1CCCNCc1ccccc1O,871 mV,2500,–
Oc1ccccc1CCNCc1ccccc1F,856 mV,700,–
Fc1ccc2[nH]cc(CCCNCc3ccccc3)c2c1,–,–,Ki [5]: 50 nM; Ratio [7]: 4.1
Oc1ccccc1CCCNCc1ccccc1F,833 mV,270,Kapp [3]: 5.7 ×10⁶ /M/s; Kapp [4]: 1.4 ×10³ /M/s; Ki [5]: 14000 nM; Ratio [6]: 4070; Ratio [7]: 51.8
Oc1ccccc1CCCNCc1ccc(F)cc1,869 mV,490,–
Oc1ccccc1CNCCc1ccccc1,973 mV,700,–
Oc1ccccc1CCNCc1ccccc1O,870 mV,650,–
Oc1ccccc1CC1CCCNC1 (centres undefined),960 mV,> 10000,–
Oc1ccccc1CCNCc1ccccc1,897 mV,2700,–
COc1ccccc1CCNCc1ccccc1,> 1.2 V,–,–
Oc1ccccc1CN1CCCCC1,953 mV,> 10000,–
Oc1ccccc1CNCCCc1ccccc1F,902 mV,370,–
O=C1N(Cc2ccccc2)CCCN1Cc1ccccc1,> 1.2 V,–,–
Oc1ccccc1CNCCc1c[nH]c2ccc(F)cc12,902 mV,85,–
COc1ccccc1CCCNCc1cccc(F)c1,> 1.2 V,–,–
COc1ccccc1CCNCc1ccccc1F,> 1.2 V,–,–
COc1ccccc1CCNCc1ccccc1O,907 mV,1850,–
